Measurements published in article PMC3954500 (Journal of Medicinal Chemistry, 2014).

Assays:
hA3AR = target: T1, hA3AR (Homo sapiens, UniProt P0DMS8); test: cAMP functional assay at the hA3AR expressed in CHO cells; type: cell-based; details: for functional behaviour at hA3AR: cAMP assay, CHO cells; for Emax at 10 µM: CHO, read-out: maximal stimulation of cAMP formation / % activation relative to the full agonist 16 (= 100%)
T1 sequence (P0DMS8 1-318): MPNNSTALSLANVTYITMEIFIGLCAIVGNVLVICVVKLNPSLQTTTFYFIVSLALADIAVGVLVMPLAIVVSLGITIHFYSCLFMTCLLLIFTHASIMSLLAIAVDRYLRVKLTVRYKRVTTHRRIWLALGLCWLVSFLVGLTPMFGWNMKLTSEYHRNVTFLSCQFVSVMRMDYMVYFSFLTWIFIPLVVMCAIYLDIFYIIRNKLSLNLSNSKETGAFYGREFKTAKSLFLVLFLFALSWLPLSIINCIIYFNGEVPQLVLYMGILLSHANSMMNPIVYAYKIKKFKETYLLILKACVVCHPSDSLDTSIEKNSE
Method in brief: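 Recombinant hA3AR-CHO cells, plated 24 h, washed with DMEM/50 mM HEPES pH 7.4. Treated with agonists and/or test compound plus rolipram (10 μM) and adenosine deaminase (3 units/mL); forskolin (10 μM) added at 45 min, incubation continued 15 min. Lysed with ice-cold 0.1 M HCl. cAMP quantified by PKA competition with [3H]cAMP (2 nM), GF/C filtration, scintillation, against cAMP standard curve. Mean ± SEM.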

hA2AAR = hA2AAR (Homo sapiens, UniProt P29274); test: Radioligand binding at hA2AAR; details: 4a versus truncated 4′-thioadenosine derivative 2
A1, A2A, and A3ARs = details: read-out: EC50 for activation of A1, A2A, and A3ARs; ref [5]; cited from earlier work
A2BAR = details: read-out: EC50 for activation of A2BAR; ref [5]; cited from earlier work

Sequence of hA2AAR (P29274 whole entry, the tested form may be a part): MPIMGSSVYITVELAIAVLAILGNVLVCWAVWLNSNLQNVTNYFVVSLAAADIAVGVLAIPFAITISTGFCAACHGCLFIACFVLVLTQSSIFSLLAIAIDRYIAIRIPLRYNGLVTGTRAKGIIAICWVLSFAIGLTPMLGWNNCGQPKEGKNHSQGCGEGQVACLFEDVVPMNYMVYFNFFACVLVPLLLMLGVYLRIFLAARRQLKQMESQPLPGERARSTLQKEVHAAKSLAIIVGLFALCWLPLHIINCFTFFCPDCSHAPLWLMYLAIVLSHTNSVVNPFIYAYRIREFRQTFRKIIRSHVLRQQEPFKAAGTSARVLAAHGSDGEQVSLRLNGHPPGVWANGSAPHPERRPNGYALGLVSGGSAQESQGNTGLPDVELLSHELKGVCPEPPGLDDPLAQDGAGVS

Row | Structure (SMILES) | functional behaviour at hA3AR (hA3AR) | Emax at 10 µM (hA3AR) | further results
1 | CCCCC#Cc1nc(NCc2cccc(Cl)c2)c2ncn([C@H]3[C@H](O)[C@H](O)[C@@H]4C[C@@H]43)c2n1 [4h, (1R,2R,3S,4R,5S)-4-(6-(3-Chlorobenzylamino)-2-(hex-1-ynyl)-9H-purin-9-yl)bicyclo[3.1.0] hexane-2,3-diol] | antagonists | – | –
2 | CCCCC#Cc1nc(NCc2cccc(Br)c2)c2ncn([C@H]3[C@H](O)[C@H](O)[C@@H]4C[C@@H]43)c2n1 [4g, (1R,2R,3S,4R,5S)-4-(6-(3-Bromobenzylamino)-2-(hex-1-ynyl)-9H-purin-9-yl)bicyclo[3.1.0]hexane-2,3-diol] | antagonists | – | –
3 | CCCCC#Cc1nc(NC)c2ncn([C@H]3[C@H](O)[C@H](O)[C@@H]4C[C@@H]43)c2n1 [4b] | partial agonist | – | –
4 | CCCCC#Cc1nc(NC2CC2)c2ncn([C@H]3[C@H](O)[C@H](O)[C@@H]4C[C@@H]43)c2n1 [4d, (1R,2R,3S,4R,5S)-4-(6-(Cyclopropylamino)-2-(hex-1-ynyl)-9H-purin-9-yl)bicyclo[3.1.0]hexane-2,3-diol] | partial agonists | 19.8 ± 4.6% | –
5 | CCCCC#Cc1nc(NCc2cccc(F)c2)c2ncn([C@H]3[C@H](O)[C@H](O)[C@@H]4C[C@@H]43)c2n1 [4i, (1R,2R,3S,4R,5S)-4-(6-(3-Fluorobenzylamino)-2-(hex-1-ynyl)-9H-purin-9-yl)bicyclo[3.1.0] hexane-2,3-diol] | partial agonists | 18.9 ± 7.5% | –
6 | CCCCC#Cc1nc(NCC)c2ncn([C@H]3[C@H](O)[C@H](O)[C@@H]4C[C@@H]43)c2n1 [4c, (1R,2R,3S,4R,5S)-4-(6-(ethylamino)-2-(hex-1-ynyl)-9H-purin-9-yl)bicyclo[3.1.0]hexane-2,3-diol] | partial agonists | 15.5 ± 6.7% | –
7 | CCCCC#Cc1nc(NC2CCCC2)c2ncn([C@H]3[C@H](O)[C@H](O)[C@@H]4C[C@@H]43)c2n1 [4e, (1R,2R,3S,4R,5S)-4-(6-(Cyclopentylamino)-2-(hex-1-ynyl)-9H-purin-9-yl)bicyclo[3.1.0]hexane-2,3-diol] | partial agonists | 27.1 ± 14.6% | –
8 | CCCCC#Cc1nc(NCc2cccc(I)c2)c2ncn([C@H]3[C@H](O)[C@H](O)[C@@H]4C[C@@H]43)c2n1 [4f, (1R,2R,3S,4R,5S)-4-(6-(3-Iodobenzylamino)-2-(hex-1-ynyl)-9H-purin-9-yl)bicyclo[3.1.0]hexane-2,3-diol] | antagonists | – | –
9 | CCCCC#Cc1nc(N)c2ncn([C@H]3[C@H](O)[C@H](O)[C@@H]4C[C@@H]43)c2n1 [4a, (1R,2R,3S,4R,5S)-4-(6-Amino-2-(hex-1-ynyl)-9H-purin-9-yl)bicyclo[3.1.0]hexane-2,3-diol] | – | – | fold less potent than 2 in binding affinity at the hA2AAR (hA2AAR): 14 fold and ≈ 14 fold
